Measured values published in article PMC4981245 (ACS chemical biology, 2016).
“Also recorded” adds a separate entry of the source. Where two headings read alike, the source gives them in different places. Values belong to the molecule of their own block, whether it stands above or below them.

How the values were obtained:
[1] = molecular target: T1, mGlu5 (Rattus norvegicus, UniProt P31424); format: cell-based; conditions: for EC80 glutamate inhibition hill slope: HEK293A-mGlu5-low
[2] = molecular target: T1, mGlu5; experiment: [3H]mPEPy inhibition binding, membranes from HEK293A-mGlu5-low; conditions: for displacement of [3H]mPEPy binding, incubation time 4 h: equilibration time extended to 4 h
Procedure, shortened: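 HEK293A-mGlu5-low membranes with ~2 nM [3H]mPEPy and test compound (0.3 nM–30 μM) in Ca2+ assay buffer, RT, 1 h initially, extended to 4 h. […] Filtration on GF/B, ice-cold 0.9% NaCl/50 mM Tris pH 7.4 washes, scintillation counting.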

[3] = molecular target: T1, mGlu5; format: binding; conditions: for [3H]mPEPy binding after pretreatment, three (5 min) washes: 1 μM pretreatment
Procedure, shortened: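 Whole HEK293A-mGlu5-low cells plated at ~200 000 cells/well on poly-D-lysine. Test compound (1 μM) applied 10 min at RT, with or without UV. Washed either 3 × 5 min or 5 × 1 h at RT in Ca2+ assay buffer. Then ~2 nM [3H]mPEPy for 1 h at RT, ice-cold 0.9% NaCl washes, 0.2 M NaOH lysis overnight, liquid scintillation counting.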

[4] = molecular target: T1, mGlu5; experiment: Agonist Ca2+ mobilization after acute NAM exposure and extensive washes; format: cell-based; conditions: for ΔEmax: change after azido-alkyne 8 (1uM)
[5] = tested on: purified mGlu5
[6] = molecular target: T1, mGlu5; experiment: Modulation of glutamate concentration-response curves for Ca2+ mobilization; format: cell-based
[7] = molecular target: T1, mGlu5; experiment: Agonist activity in mGlu5 intracellular Ca2+ mobilization; format: cell-based; conditions: absence of glutamate

T1 sequence (P31424 21-1203): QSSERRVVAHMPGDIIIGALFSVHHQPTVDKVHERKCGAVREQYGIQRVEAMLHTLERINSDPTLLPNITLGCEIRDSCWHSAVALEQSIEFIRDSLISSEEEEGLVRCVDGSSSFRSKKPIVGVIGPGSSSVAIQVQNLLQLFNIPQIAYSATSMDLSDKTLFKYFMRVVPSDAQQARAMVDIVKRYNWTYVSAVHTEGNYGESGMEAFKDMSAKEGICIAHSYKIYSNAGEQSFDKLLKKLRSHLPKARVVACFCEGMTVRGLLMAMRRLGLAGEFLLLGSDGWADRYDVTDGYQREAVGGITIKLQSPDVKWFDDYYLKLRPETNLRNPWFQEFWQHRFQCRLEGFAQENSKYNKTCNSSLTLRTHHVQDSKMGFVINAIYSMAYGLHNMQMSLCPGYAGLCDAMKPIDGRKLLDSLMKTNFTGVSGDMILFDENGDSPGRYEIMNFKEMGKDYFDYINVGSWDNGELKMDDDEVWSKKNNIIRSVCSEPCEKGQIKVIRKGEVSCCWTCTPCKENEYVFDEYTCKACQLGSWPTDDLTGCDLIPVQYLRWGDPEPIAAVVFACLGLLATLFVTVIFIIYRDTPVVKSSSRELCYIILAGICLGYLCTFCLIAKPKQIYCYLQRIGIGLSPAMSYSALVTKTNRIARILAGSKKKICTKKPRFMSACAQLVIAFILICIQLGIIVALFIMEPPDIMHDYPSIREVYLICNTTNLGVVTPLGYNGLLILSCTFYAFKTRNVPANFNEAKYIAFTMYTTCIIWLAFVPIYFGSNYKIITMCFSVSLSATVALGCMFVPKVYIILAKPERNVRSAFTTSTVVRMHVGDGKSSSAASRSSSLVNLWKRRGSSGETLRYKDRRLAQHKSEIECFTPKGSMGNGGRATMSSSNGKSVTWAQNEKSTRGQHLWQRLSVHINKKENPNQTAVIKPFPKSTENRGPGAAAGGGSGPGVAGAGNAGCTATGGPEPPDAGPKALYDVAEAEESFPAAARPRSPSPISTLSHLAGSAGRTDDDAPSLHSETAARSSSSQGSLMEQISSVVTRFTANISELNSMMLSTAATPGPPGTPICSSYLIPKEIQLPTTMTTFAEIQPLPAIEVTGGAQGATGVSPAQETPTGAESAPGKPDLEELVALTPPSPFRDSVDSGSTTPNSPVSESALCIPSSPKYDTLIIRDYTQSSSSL

EC80 glutamate inhibition hill slope [1]: −1.53 ± 0.18
EC80 glutamate inhibition pKB ([1]; operational model of allosterism applied to EC80 glutamate inhibition curves): 7.97 ± 0.16
displacement of [3H]mPEPy binding, incubation time 4 h [2]: no effect
effect of pre-exposure on potency or maximal response to glutamate or VU0424465 ([4]; 10 min exposure followed by five extended washes): no effect
SMILES: Cc1cccc(C#Cc2ccccc2)n1 [6 (MPEP), MPEP, reference compound]
[3H]mPEPy binding after pretreatment, three (5 min) washes [3]: reduced [^3H]mPEPy binding to a similar extent
inhibition of mGlu5 photoaffinity labeling of the clickable photoprobes ([5]; saturating concentration (10 μM)): did not inhibit

pEC50 (untreated) ([4]; HEK293A-mGlu5-low, untreated): 6.60 ± 0.18
pKA ([4]; equilibrium dissociation constant of the agonist, receptor depletion with azido-alkyne 8 (1uM)): 6.17 ± 0.25
pEC50 (treated) ([4]; treated with azido-alkyne 8 (1uM)): 6.11 ± 0.23
SMILES: C[C@@H](NC(=O)c1ccc(C#Cc2cccc(F)c2)cn1)C(C)(C)O [VU0424465]
ΔEmax [4]: −18.3 ± 10.8 percentage of the maximum response to glutamate

IC50 [1]: 647 nM
Kb [1]: 891 nM
fold less potent than lead NAM 2 at inhibiting EC80 glutamate response [1]: ~ 5 fold
EC80 glutamate inhibition hill slope [1]: −0.91 ± 0.23
Ki [2]: 25.1 nM
displacement of [3H]mPEPy binding ([2]; initial assay conditions): incomplete displacement
fold higher mGlu5 binding affinity relative to lead NAM 2 ([2]; radioligand inhibition binding): 2 fold
fold increase of affinity estimate with 30 min versus 1 min preincubation [6]: ~ 10 fold
effect on glutamate maximal functional response ([6]; 1 min pre-exposure): complete inhibition
Kb ([6]; affinity estimate pKB, 30 min preincubation, photoprobe preincubation 30 min): 36.3 nM
affinity estimate (pKB) fold difference to benzyl ether derivative 3 ([6]; allosteric interaction assay, 1 min): ≤ 5 fold
[3H]mPEPy binding after pretreatment, three (5 min) washes [3]: significantly reduced
[3H]mPEPy binding after extensive wash protocol (five 1 h washes) ([3]; absence of UV irradiation): concentration-dependently inhibited
SMILES: COc1cc(O)c(C(=O)c2ccccc2)cc1S(=O)(=O)O [compound 4]
displacement of [3H]mPEPy binding, incubation time 4 h [2]: complete displacement; also recorded: fully displaced
intrinsic agonist activity at mGlu5 [7]: No evidence of agonist activity; also recorded: no intrinsic agonist activity
Cy5.5 in-gel fluorescence of mGlu5 dimer band ([5]; absence of a competitor, versus vehicle): significantly increase

SMILES: N[C@@H](CCC(=O)O)C(=O)O [glutamate]
ΔEmax [4]: −46.3 ± 18.3 percentage of the maximum response to glutamate
